The test system of one assay is P388. Kind of assay: Inhibitory concentration required to reduce murine p388 leukemia cell number to 50% of control cultures. It counts as functional, cell-based. Conditions: Mus musculus.
Assay [1] has as its system Jurkat. Kind of assay: Ratio of IC50 of mutant Jurkat leukemia (JLD) to the IC50 of Jurkat leukemia (JLC sensitive, wild type). Format: functional, Homo sapiens. The method in brief: (§1)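 Jurkat lines were each plated at 3.75 × 10³ per well and grown 4 days with drug: parental JL_C, amsacrine-resistant JL_A and doxorubicin-resistant JL_D. Growth was read by sulforhodamine assay. IC50 is the concentration giving 50% of control cell number. Ratio is IC50 in JL_A or JL_D divided by IC50 in JL_C.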

For assay [2], the system named is Jurkat. The assay is described as follows: Ratio of IC50 of Jurkat leukemia amsacrine (JLA) to the IC50 of Jurkat leukemia (JLC sensitive, wild type). Format: functional, Homo sapiens. The gist of the method:
as §1

Assay [3] concerns Jurkat. Kind of assay: Inhibitory concentration required to reduce human Jurkat leukemia (JLC sensitive, wild type) cell number to 50% of control cultures. It counts as functional, cell-based.
For a further assay, the system named is LLTC cell line. Kind of assay: Inhibitory concentration required to reduce Lewis lung carcinoma cell number to 50% of control cultures. Conditions: Mus musculus. It counts as functional, cell-based. The method in brief:
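Lewis lung carcinoma cells seeded at 10³ per well and exposed to drug for 4 days. Growth read by sulforhodamine assay; IC50 is the drug concentration (nM) that cuts cell number to 50% of control cultures. Value is the mean of at least two independent determinations done in duplicate; coefficient of variation 7.9–8.5%.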

For the molecule `CN(C)CCNC(=O)c1cccc2cc3cccnc3nc12`, the IC50 in the assay with P388 was found to be 340 nM; in the assay on Jurkat [3], 1420 nM; in the assay on LLTC cell line, 452 nM. Further, the results for the Ratio in the assay with Jurkat [1] and with Jurkat [2] were 1.2 and 1.1, respectively.

Take `COc1cccc2cc3cccc(C(=O)NCCN(C)C)c3nc12`: the figures for the IC50 with P388, in the assay with Jurkat [3] and in the assay on LLTC cell line were 26 nM, 111 nM and 36 nM, respectively. In addition, the results for the Ratio with Jurkat [1] and in the assay on Jurkat [2] were 5.6 and 4.9, respectively.

As for `CN(C)CCNC(=O)c1cccc2cc3cccc(Cl)c3nc12`, the IC50 was 6.5 nM in the assay on P388 and 36 nM in the assay with LLTC cell line. In the assay with Jurkat [2], the Ratio is 4.2.

As to `CN(C)CCNC(=O)c1cccc2cc3cccc(-c4ccccc4)c3nc12`, the values for the IC50 with P388, in the assay with Jurkat [3] and with LLTC cell line were 250 nM, 1660 nM and 706 nM, respectively. Moreover, the Ratio came out at 1.4 with Jurkat [1] and 1.55 in the assay on Jurkat [2].

On to `CN(C)CCNC(=O)c1cccc2cc3ccc(N(C)C)cc3nc12`, for which the IC50 was 260 nM in the assay with P388, 212 nM with Jurkat [3] and 272 nM in the assay with LLTC cell line. The Ratio is recorded as 0.85 in the assay with Jurkat [1] and 0.6 with Jurkat [2].

For `Cc1cccc2cc3cccc(C(=O)NCCN(C)C)c3nc12`, the concentration for half-maximal inhibition (IC50) was 6.4 nM in the assay on P388, 46 nM in the assay with Jurkat [3] and 5.6 nM with LLTC cell line. Also, the Ratio in the assay with Jurkat [1] is 4.8; in the assay with Jurkat [2] it was 4.6.

In the case of `COc1ccc2cc3cccc(C(=O)NCCN(C)C)c3nc2c1`, the IC50 in the assay with P388 is 160 nM; in the assay with Jurkat [3], 580 nM; in the assay with LLTC cell line, 281 nM. Besides, the Ratio in the assay with Jurkat [1] and in the assay on Jurkat [2] was 1.1 each time.

Regarding `Cc1cccc2nc3c(C(=O)NCCN(C)C)cccc3cc12`, the IC50 came out at 250 nM in the assay on P388, 1060 nM in the assay on Jurkat [3] and 372 nM in the assay on LLTC cell line. In addition, the Ratio worked out at 1.05 in the assay with Jurkat [1] and 0.95 in the assay on Jurkat [2].

On to `CN(C)CCNC(=O)c1cccc2cc3cccc(C(F)(F)F)c3nc12`, for which the IC50 in the assay with P388 came out at 18 nM; in the assay on Jurkat [3] it was 75 nM; in the assay on LLTC cell line, 17 nM. For the same molecule, the Ratio amounted to 5 with Jurkat [1] and 4.4 with Jurkat [2].

For `Cc1ccc2nc3c(C(=O)NCCN(C)C)cccc3cc2c1`, the IC50 in the assay with P388 turned out to be 330 nM; in the assay with Jurkat [3] it was 1350 nM; with LLTC cell line, 735 nM. Moreover, the Ratio in the assay on Jurkat [1] came to 1.1; with Jurkat [2] it was 1.

Regarding `CCc1ccc2nc3c(C(=O)NCCN(C)C)cccc3cc2c1`, the IC50 with P388 worked out at 240 nM; with Jurkat [3], 1840 nM; in the assay with LLTC cell line, 346 nM. Moreover, the Ratio came out at 1.85 in the assay with Jurkat [1] and 1.55 in the assay with Jurkat [2].

With `CN(C)CCNC(=O)c1cccc2cc3cccc(Br)c3nc12`, the IC50 with P388 came out at 3.8 nM; in the assay with Jurkat [3], 26 nM; in the assay on LLTC cell line, 6.2 nM. For the same molecule, the Ratio worked out at 4.9 in the assay with Jurkat [1] and 3.8 with Jurkat [2].

Take `CN(C)CCNC(=O)c1cccc2cc3cccc(N(C)C)c3nc12`: the IC50 in the assay with P388 is 1200 nM; with Jurkat [3], 5710 nM; in the assay on LLTC cell line, 4130 nM. Further, the figures for the Ratio in the assay with Jurkat [1] and in the assay with Jurkat [2] were 0.9 and 0.85, respectively.

Consider `CN(C)CCNC(=O)c1cccc2cc3cc(F)ccc3nc12`, for which the IC50 in the assay with P388 amounted to 55 nM; in the assay with Jurkat [3] it was 424 nM; with LLTC cell line it was 158 nM. The Ratio in the assay on Jurkat [1] is reported as 2.1; with Jurkat [2], 1.8.

With `CN(C)CCNC(=O)c1cccc2cc3cc(-c4ccccc4)ccc3nc12`, the 50% inhibitory concentration (IC50) came to 94 nM in the assay with P388, 240 nM in the assay with Jurkat [3] and 168 nM in the assay with LLTC cell line. Besides, the Ratio in the assay with Jurkat [1] stood at 6.5; with Jurkat [2], 3.

On to `COc1ccc2nc3c(C(=O)NCCN(C)C)cccc3cc2c1`, for which the IC50 in the assay on P388 stood at 580 nM; in the assay on Jurkat [3], 1590 nM; in the assay with LLTC cell line, 810 nM. Besides, the Ratio in the assay on Jurkat [1] was found to be 1.1; in the assay on Jurkat [2], 1.

Usually IC50 stands for the point on the concentration scale where inhibition reaches its midpoint. Read a low IC50 as greater potency.

Values taken from ChEMBL document CHEMBL1130207, “Structure-activity relationships for acridine-substituted analogues of the mixed topoisomerase I/II inhibitor N-[2-(dimethylamino)ethyl]acridine-4-carboxamide” (J Med Chem, 1997).
